# Experimental data reported in ChEMBL document CHEMBL4616681, “Discovery of 3-Pyridyl Isoindolin-1-one Derivatives as Potent, Selective, and Orally Active Aldosterone Synthase (CYP11B2) Inhibitors” (J Med Chem, 2020).
# What was measured:
# [1] = Intrinsic clearance in human liver microsomes preincubated for 10 mins followed by NADPH regenerating system addition and measured up to 30 mins by LC/MS-MS analysis; assay type: ADME, Microsome; settings: read-out: CLH
# In short: (§1)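 Liver microsomes at 0.5 mg protein/mL in 100 mM potassium phosphate, pH 7.4. Compound preincubated 10 min at 37 °C. Intrinsic clearance scaled using the well-stirred liver model.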
# [2] = Intrinsic clearance in mouse liver microsomes preincubated for 10 mins followed by NADPH regenerating system addition and measured up to 30 mins by LC/MS-MS analysis; assay type: ADME, Microsome; in short: as §1
# [3] = target: T1, Cytochrome P450 11B1, mitochondrial (Homo sapiens, UniProt P15538); experiment: Inhibition of human CYP11B1 expressed in human renal leiomyoblastoma cells harboring FDXR/FDX using 1-deoxycortisol as substrate by HTRF assay; assay type: ADME, cell-based
# T1 sequence (P15538 whole entry): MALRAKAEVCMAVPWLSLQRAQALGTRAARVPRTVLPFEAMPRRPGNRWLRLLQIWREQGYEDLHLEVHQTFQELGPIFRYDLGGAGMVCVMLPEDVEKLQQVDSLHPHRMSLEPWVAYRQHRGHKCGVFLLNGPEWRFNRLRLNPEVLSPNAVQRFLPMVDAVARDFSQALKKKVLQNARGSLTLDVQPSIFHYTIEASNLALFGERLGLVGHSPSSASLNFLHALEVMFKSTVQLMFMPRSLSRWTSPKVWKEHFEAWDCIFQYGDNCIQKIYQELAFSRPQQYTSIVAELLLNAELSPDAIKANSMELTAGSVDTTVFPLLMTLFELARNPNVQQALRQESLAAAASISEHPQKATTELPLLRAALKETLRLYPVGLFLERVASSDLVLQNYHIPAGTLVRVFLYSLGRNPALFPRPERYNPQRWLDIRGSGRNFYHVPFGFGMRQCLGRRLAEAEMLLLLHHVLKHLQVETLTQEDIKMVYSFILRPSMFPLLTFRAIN
# In short: (§2)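 Cells with endogenous FDXR/FDX and no detectable CYP11B activity, stably transfected (CMV promoter, neomycin selection, G-418 400 µg/mL) with CYP11B1 or CYP11B2 of the named species. Assayed in DMEM/F12 with 2.5% charcoal-treated FCS. Substrate 1 µM 11-deoxycorticosterone (B2) or 11-deoxycortisol (B1), 16 hr. Aldosterone or cortisol in supernatant measured by HTRF. IC50 from 4-parameter MMF fit; selectivity factor is the B1/B2 IC50 ratio.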
# [4] = Selectivity ratio of IC50 for human CYP11B1 expressed in human renal leiomyoblastoma cells harboring FDXR/FDX to IC50 for human CYP11B2 expressed in human renal leiomyoblastoma cells harboring FDXR/FDX; assay type: cell-based; in short: as §2
# [5] = target: T2, Cytochrome P450 11B2, mitochondrial (Homo sapiens, UniProt P19099); experiment: Inhibition of human CYP11B2 expressed in human renal leiomyoblastoma cells harboring FDXR/FDX using 1-deoxycorticosterone as substrate by HTRF assay; assay type: cell-based; in short: as §2
# T2 sequence (P19099 whole entry): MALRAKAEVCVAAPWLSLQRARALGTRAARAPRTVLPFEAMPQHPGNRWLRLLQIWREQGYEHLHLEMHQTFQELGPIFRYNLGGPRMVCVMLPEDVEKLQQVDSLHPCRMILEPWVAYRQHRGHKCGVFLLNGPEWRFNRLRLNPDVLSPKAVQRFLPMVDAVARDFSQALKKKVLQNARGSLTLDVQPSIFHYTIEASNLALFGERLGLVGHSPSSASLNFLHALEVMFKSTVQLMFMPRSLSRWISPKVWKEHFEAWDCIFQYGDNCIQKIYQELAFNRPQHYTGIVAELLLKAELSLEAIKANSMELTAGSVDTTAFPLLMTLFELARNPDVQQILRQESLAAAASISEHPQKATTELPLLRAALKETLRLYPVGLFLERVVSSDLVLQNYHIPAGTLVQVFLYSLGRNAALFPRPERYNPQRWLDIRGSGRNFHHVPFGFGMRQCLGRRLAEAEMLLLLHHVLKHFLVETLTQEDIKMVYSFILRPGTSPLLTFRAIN
# [6] = Selectivity ratio of IC50 for cynomolgus monkey CYP11B1 expressed in human G401 cells to IC50 for cynomolgus monkey CYP11B2 expressed in human G401 cells; assay type: cell-based; in short: as §2
# [7] = Inhibition of cynomolgus monkey CYP11B2 expressed in human G401 cells using 1-deoxycorticosterone as substrate by HTRF assay; assay type: cell-based, Macaca fascicularis; settings: g-401; in short: as §2
# [8] = Intrinsic clearance in rat liver microsomes preincubated for 10 mins followed by NADPH regenerating system addition and measured up to 30 mins by LC/MS-MS analysis; assay type: ADME, Microsome; in short: as §1
Structure (SMILES),predicted hepatic clearance [1] [mL/min/kg],predicted hepatic clearance (CLH) [2] [mL/min/kg],IC50 [3] [µM],IC50 [5] [nM],IC50 [7] [nM],predicted hepatic clearance (CLH) [8] [mL/min/kg],Ratio IC50 [4],Ratio IC50 [6]
CC(=O)N[C@@H]1CCCc2c1cncc2N1Cc2cc(Cl)ccc2C1=O,< 3.5,< 20.2,2.33,44,,,53,
O=C1c2ccccc2CN1c1cccnc1,,,> 3,1120,,,> 3,
C[C@@H](NS(C)(=O)=O)c1cncc(N2C(=O)c3ccc(Cl)cc3C2(C)C)c1,,,,8,4,,71,93
CC(=O)N1CCC(Oc2cncc(N3C(=O)c4ccc(Cl)cc4C3(C)C)c2)CC1,,,,4,2,,61,225
CC1(C)c2cc(Cl)ccc2C(=O)N1c1cncc(CNS(C)(=O)=O)c1,,,,33,10,,49,179
O=C(Nc1cccnc1)c1ccccc1Cl,,,> 3,967,,,> 3,
Cc1cc(Cl)ccc1C(=O)N(C)c1cccnc1,,,> 3,> 3000,,,,
O=C(Nc1cccnc1)c1ccc(Cl)cc1F,,,> 3,297,,,> 10,
CCC(=O)N[C@@H]1CCCc2c1cncc2N1C(=O)c2ccc(Cl)cc2[C@H]1CC,< 3.5,44.9,10.2,90,,,114,
CC(=O)N1CC2(C1)CN(c1cncc(N3C(=O)c4ccc(Cl)cc4C3(C)C)c1)C2,,,,23,,3.71,640,
CC1c2cc(Cl)ccc2C(=O)N1c1cccnc1 (stereo not given),12.2,66.5,1.25,123,,,10,
CC(=O)N1CC[C@@H](Oc2cncc(N3C(=O)c4ccc(Cl)cc4C3(C)C)c2)C1,,,,11,7,,113,643
CC(=O)N[C@H]1CCCc2c1cncc2N1Cc2cc(Cl)ccc2C1=O,,,39.6,5140,,,8,
CC(=O)N[C@@H]1CCCc2c1cncc2N1C(=O)c2ccc(Cl)cc2[C@@H]1C1CC1,,,> 30,354,,,> 85,
N#Cc1ccc(C(=O)Nc2cccnc2)cc1,,,> 3,454,,,> 7,
Cc1ccc(C(=O)Nc2cccnc2)cc1,,,> 3,> 3000,,,,
CC(=O)N1CCC(c2cncc(N3C(=O)c4ccc(Cl)cc4C3(C)C)c2)CC1,,,,5,2,,77,466
CC(=O)N[C@@H]1CCCc2c1cncc2N1C(=O)c2ccc(Cl)cc2[C@H]1C,< 3.5,43.5,5.14,130,,,40,
Cc1cc(Cl)ccc1C(=O)Nc1cccnc1,,,> 3,277,,,> 11,
CCS(=O)(=O)NCc1cncc(N2C(=O)c3ccc(Cl)cc3C2(C)C)c1,,,,92,,,31,
CCC(=O)N[C@@H]1CCCc2c1cncc2N1C(=O)c2ccc(Cl)cc2[C@@H]1C,< 3.5,< 20.2,0.414,6,,,69,
CC(=O)N[C@@H]1CCCc2c1cncc2N1C(=O)c2ccc(Cl)cc2[C@@H]1C,< 3.5,< 20.2,0.081,4,,,20,
O=C1c2cc(F)c(Cl)cc2CCN1c1cccnc1,< 3.5,30.9,3.54,104,,,34,
CN(C(=O)c1ccc(Cl)cc1F)c1cccnc1,,,> 3,> 3000,,,,
CCC1c2cc(Cl)ccc2C(=O)N1c1cccnc1 (stereo not given),6.6,65.9,3.34,121,,,28,
CC(=O)N1CC[C@H](Oc2cncc(N3C(=O)c4ccc(Cl)cc4C3(C)C)c2)C1,,,,7,5,,81,193
CC(=O)NCc1cncc(N2C(=O)c3ccc(Cl)cc3C2(C)C)c1,,,,59,14,,47,333
O=C1c2ccc(Cl)cc2C2(CC2)N1c1cccnc1,3.5,,4.45,120,,,37,
Cc1cccnc1C(=O)NCc1cncc(N2C(=O)c3ccc(Cl)cc3C2(C)C)c1,,,,9,,,89,191
CC[C@@H]1c2cc(Cl)ccc2C(=O)N1c1cncc2c1CCC[C@H]2NC(C)=O,< 3.5,< 20.2,0.334,7,,,48,

# More lines, main results first:
predicted hepatic clearance [1] [mL/min/kg],predicted hepatic clearance (CLH) [2] [mL/min/kg],IC50 [3] [µM],IC50 [5] [nM],IC50 [7] [nM],predicted hepatic clearance (CLH) [8] [mL/min/kg],Structure (SMILES),Ratio IC50 [4],Ratio IC50 [6]
,,> 3,> 3000,,,CN(C(=O)c1ccc(C#N)cc1)c1cccnc1,,
< 3.5,,3.33,119,,< 20.2,CCC(=O)N[C@@H]1CCCc2c1cncc2N1CCc2cc(Cl)ccc2C1=O,,
,,,14,,,Cc1ccncc1C(=O)N1CC2(C1)CN(c1cncc(N3C(=O)c4ccc(Cl)cc4C3(C)C)c1)C2,1870,
,,> 3,420,,,O=C(Nc1cccnc1)c1ccc(Cl)cc1,> 7,
< 3.5,< 20.2,3.63,97,,,CC[C@H]1c2cc(Cl)ccc2C(=O)N1c1cncc2c1CCC[C@H]2NC(C)=O,37,
9.4,,32.5,161,,,O=C1c2ccc(Cl)cc2C(C2CC2)N1c1cccnc1 (stereo not given),202,
< 3.5,< 20.2,0.345,12,,,CCC(=O)N[C@@H]1CCCc2c1cncc2N1C(=O)c2ccc(Cl)cc2[C@@H]1CC,29,
< 3.5,< 20.2,9.35,998,,,CS(=O)(=O)N[C@@H]1CCCc2c1cncc2N1Cc2cc(Cl)ccc2C1=O,9,
,,22.8,100,,,CC(=O)N[C@@H]1CCCc2c1cncc2N1C(=O)c2ccc(Cl)cc2[C@H]1C1CC1,228,
,,0.214,1070,,,O=C1c2ccc(Cl)cc2C(Cc2ccccc2)N1c1cccnc1 (stereo not given),0.2,
< 3.5,27,1.79,40,,,CCS(=O)(=O)N[C@@H]1CCCc2c1cncc2N1Cc2cc(Cl)ccc2C1=O,45,
< 3.5,45.6,9.41,66,,,CCC(=O)N[C@@H]1CCCc2c1cncc2N1C(=O)c2ccc(Cl)cc2[C@H]1C,143,
,,,282,,,CCC(=O)NCc1cncc(N2C(=O)c3ccc(Cl)cc3C2(C)C)c1,28,
< 3.5,25,4.28,108,,,CC1(C)c2cc(Cl)ccc2C(=O)N1c1cccnc1,40,
